The nature of data set [1]: AUC (0 to infinity) in CD-1 mouse at 2 mg/kg, iv by LC-MS analysis. Type of data set: ADME, organism-based. Also on record: route intravenous, time infinity, dose 2 mg/kg. The settings on record: in vivo. Summed up:
(§1)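 Female CD-1 mice, 5 weeks old, 3 per time point. Dosed at 10 µl/g, DMSO solution diluted in Captisol, p.o. 5 mg/kg or i.v. 2 mg/kg. Sacrifice at 5, 15, 30 min and 1, 2, 4, 7, 24 h. Plasma acetonitrile-precipitated, quantified by LC-MS/MS (C18, positive H-ESI, SRM) against a calibration curve in blank mouse plasma.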

Data set [2] is described as follows: Tmax in CD-1 mouse at 5 mg/kg, po by LC-MS analysis. Type of data set: ADME, organism-based. The settings on record: in vivo. An outline of the steps: (§2)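 Female CD-1 mice, 5 weeks old, 3 animals per time point. Compound dissolved in DMSO, diluted in Captisol, given p.o. at 5 mg/kg or i.v. at 2 mg/kg. Animals sacrificed at 5, 15 and 30 min and 1, 2, 4, 7 and 24 h. Plasma precipitated with cold acetonitrile and quantified by LC-MS/MS (SRM, positive H-ESI) against a blank mouse plasma calibration curve.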

The nature of data set [3]: Kinetic solubility of compound in pH 7.4 Soerensen's buffer at 500 uM measured after […] by UV-VIS absorption spectrophotometry. The conditions noted are these: time 1.5 hrs, read-out: Kinetic_solubility. Type of data set: physicochemical.
The nature of data set [4]: Cmax in CD-1 mouse at 5 mg/kg, po by LC-MS analysis. Type of data set: ADME, organism-based. Details: route oral, dose 5 mg/kg. The settings on record: in vivo. An outline of the steps:
as §1

Data set [5] can be described thus: Tmax in CD-1 mouse at 2 mg/kg, iv by LC-MS analysis. Type of data set: ADME, organism-based. The conditions noted are these: in vivo. Summed up: as §2
Data set [6] is described as follows: Kinetic solubility of compound in water at 500 uM measured after […] by UV-VIS absorption spectrophotometry. Type of data set: physicochemical. The conditions noted are these: time 1.5 hrs, read-out: Kinetic_solubility.
A short description of data set [7]: AUC (0 to t) in CD-1 mouse at 2 mg/kg, iv by LC-MS analysis. The settings on record: in vivo. Also on record: dose 2 mg/kg. Type of data set: ADME, organism-based. An outline of the steps: as §1
Data set [8] can be described thus: Cmax in CD-1 mouse at 2 mg/kg, iv by LC-MS analysis. The settings on record: in vivo. Type of data set: ADME, organism-based. Also on record: route intravenous, dose 2 mg/kg. Summed up: as §1
A short description of data set [9]: AUC (0 to infinity) in CD-1 mouse at 5 mg/kg, po by LC-MS analysis. Type of data set: ADME, organism-based. Details: time infinity, route oral, dose 5 mg/kg. The settings on record: in vivo. An outline of the steps:
as §1

A short description of data set [10]: AUC (0 to t) in CD-1 mouse at 5 mg/kg, po by LC-MS analysis. Type of data set: ADME, organism-based. Also on record: dose 5 mg/kg. The settings on record: in vivo. An outline of the steps: as §1
Data set [11] in a line: Oral bioavailability in CD-1 mouse at 5 mg/kg by LC-MS analysis. The conditions noted are these: in vivo. Type of data set: ADME, organism-based. Summed up:
as §2

In brackets after ≈: the same amount, converted by molar mass.

Usually AUC stands for concentration integrated over time. Lower therefore signals low exposure. The Tmax is the time at which the peak concentration occurs. One may read the Cmax as the peak of the concentration-time curve. A word on the bioavailability: it is the share of a dose that reaches the circulation, judged against a reference dose that is usually intravenous.

`Nc1n[nH]c2cc(-c3ccc(=O)n(Cc4cccc(Cl)c4)c3)ccc12`: the area under the curve (AUC) came out at 855 ng·h/mL in data set [1] and 2410 ng·h/mL in data set [9]. The Tmax in data set [2] was 15 min; in data set [5], 4.8 min. Also, the solubility kinetic at […], 500 µM in data set [3] came to 172 µM (≈ 60.3 µg/mL); in data set [6] it was 275 µM (≈ 96.5 µg/mL). For the same molecule, the results for the highest concentration (Cmax) in data set [4] and in data set [8] were 1050 ng/mL and 1490 ng/mL, respectively. Further, the results for the AUCt in data set [7] and in data set [10] were 834 ng·h/mL and 2150 ng·h/mL, respectively. The same molecule showed a bioavailability in data set [11] of 100%.
As for `Nc1n[nH]c2cc(-c3ccc(=O)n(Cc4ccccc4F)c3)ccc12`, the area under the curve (AUC) in [1] was determined as 677 ng·h/mL; in data set [9] it was 674 ng·h/mL. Moreover, the Tmax in data set [2] amounted to 15 min; in [5] it was 4.8 min. In addition, the solubility kinetic at […], 500 µM in data set [3] is 466 µM (≈ 156 µg/mL); in data set [6], more than 500 µM. For the same molecule, the Cmax in data set [4] is 335 ng/mL; in data set [8], 1670 ng/mL. Moreover, the values for the AUCt in data set [7] and in data set [10] were 629 ng·h/mL and 517 ng·h/mL, respectively. In data set [11], this molecule gave a bioavailability of 33%.

The record behind these values is ChEMBL document CHEMBL4732118, “Discovery of indazole-pyridinone derivatives as a novel class of potent and selective MNK1/2 kinase inhibitors that protecting against endotoxin-induced septic shock” (Eur J Med Chem, 2021).
